Results on 1 compound are retold here after ChEMBL document CHEMBL4765452, “Discovery of (E)-N-(4-methyl-5-(3-(2-(pyridin-2-yl)vinyl)-1H-indazol-6-yl)thiazol-2-yl)-2-(4-methylpiperazin-1-yl)acetamide (IHMT-TRK-284) as a novel orally available type II TRK kinase inhibitor capable of overcoming multiple resistant mutants” (Eur J Med Chem, 2020).

Series [1] in a line: Half life in Sprague-Dawley rat at 10 mg/kg, po. It counts as ADME, organism-based. Particulars: in vivo.
In series [2] the test system is BaF3. Nature of the series: Antitumor activity against mouse BAF3 cells harboring LMNA fused TRKA-F589L mutant allografted in nude mouse assessed as tumor growth inhibition at 40 mg/kg, po administered once daily for 10 days relative to control. It counts as functional. Particulars: 240 h, time 10 day, read-out: TGI. Summed up:
(§1)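 Nu/nu mice given 1 million BaF3 cells (TEL-TRKA, TEL-TRKB, TEL-TRKC, LMNA-TRKA-F589L or LMNA-TRKA-G667S) in DMEM, 1:1 with matrigel, injected subcutaneously into the right flank; oral gavage began at 200–400 mm³, 5 mice per group, compound in 0.5% methylcellulose/0.4% Tween 80 in ddH₂O, 10 days; tumor volume [(W²×L)/2] and body weight recorded daily; TGI versus vehicle.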

Series [3] concerns BaF3. Nature of the series: Antitumor activity against mouse BAF3 cells harboring TEL fused TRKA allografted in nude mouse assessed as tumor growth inhibition at 80 mg/kg, po administered once daily for 10 days relative to control. Type of series: functional. Particulars: 240 h, time 10 day, read-out: TGI. A digest of the protocol:
as §1

A short description of series [4]: Inhibition of LMNA fused TRKA F589L mutant (unknown origin) transfected in mouse BaF3 cells assessed as reduction in phosphorylation at Y490 residue after 2 hrs by Western blot analysis. Particulars: Homo sapiens, BaF3, 2 h. A general note: Immunoblotting shows a protein as a band on a membrane.
Series [5] in a line: Antitumor activity against human […] cells xenografted in nude mouse assessed as tumor growth inhibition at 80 mg/kg, po administered once daily for 10 days relative to control. Type of series: functional. Particulars: KM12-Luc, 240 h, time 10 day, read-out: TGI. Summed up:
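Nu/nu mice given 5 million KM-12-LUC cells in DMEM, 1:1 with matrigel, injected subcutaneously into the right flank; oral gavage started at tumor size 150–200 mm³, 5 mice per group, compound in 0.5% methylcellulose/0.4% Tween 80 in ddH₂O; body weight and tumor volume [(W²×L)/2] measured daily; TGI versus vehicle.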
For orientation: A xenograft is tissue or cells of one species grown in another, often human tumour cells in immunodeficient mice.

For series [6], the target named is Platelet-derived growth factor receptor beta (Homo sapiens, UniProt P09619). The series can be described thus: Inhibition of TEL fused PDGFRbeta (unknown origin) transfected in mouse BAF3 cells assessed as growth inhibition after 72 hrs by CCK8 assay. Type of series: cell-based. A digest of the protocol: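 TEL-fusion isogenic BaF3 lines were built in-house and grown in RPMI 1640 with 10% FBS and 1% penicillin/streptomycin at 37 °C under 5% CO2. Cells were spun down before use.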

The subject of series [7] is BaF3. The series can be described thus: Antitumor activity against mouse BAF3 cells harboring LMNA fused TRKA-G667S mutant allografted in nude mouse assessed as tumor growth inhibition at 40 mg/kg, po administered twice daily for 10 days relative to control. Type of series: functional. Particulars: 240 h, time 10 day, read-out: TGI. Summed up:
as §1

A short description of series [8]: Apparent clearance in mouse at 10 mg/kg, po. Type of series: ADME, organism-based. Particulars: in vivo, read-out: CLz/F (converted).
Series [9] in a line: Apparent volume of distribution in Beagle dog at 5 mg/kg, po. Type of series: ADME, organism-based, Canis lupus familiaris. Particulars: in vivo.
The subject of series [10] is BaF3. The series can be described thus: Antitumor activity against mouse BAF3 cells harboring TEL fused TRKA allografted in nude mouse assessed as tumor growth inhibition at 40 mg/kg, po administered once daily for 10 days relative to control. Particulars: 240 h, time 10 day, read-out: TGI. Type of series: functional. Summed up: as §1
In series [11] the test system is BaF3. The series can be described thus: Inhibition of LMNA fused TRKA G667S mutant (unknown origin) transfected in mouse BAF3 cells assessed as growth inhibition after 72 hrs by CCK8 assay. It counts as cell-based. Particulars: Homo sapiens.
Series [12] is described as follows: Tmax in mouse at 1 mg/kg, iv. It counts as ADME, organism-based. Particulars: in vivo. Summed up: (§2)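 Single-dose PK in mice, Sprague Dawley rats and beagle dogs, given i.v. (1 mg/kg) or p.o. (10 mg/kg mice and rats; 5 mg/kg dogs). AUC0-t, T1/2, Tmax and oral bioavailability (F) derived from plasma profiles.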
A short description of series [13]: Apparent volume of distribution in mouse at 1 mg/kg, iv. Particulars: in vivo, read-out: Vz. Type of series: ADME, organism-based.
A short description of series [14]: Oral bioavailability in mouse at 10 mg/kg. Type of series: ADME, organism-based. Particulars: in vivo. Summed up: as §2
The target of series [15] is VEGFR2 (vascular endothelial growth factor receptor 2), wild type, TEL fusion (Homo sapiens, UniProt P35968). Nature of the series: Inhibition of wild type TEL fused VEGFR2 (unknown origin) transfected in mouse BAF3 cells assessed as growth inhibition after 72 hrs by CCK8 assay. It counts as cell-based. Particulars: mouse BaF3 cells transfected with wild type TEL-fused VEGFR2. A general note: Tetrazolium dyes change colour on reduction, which living cells bring about.

Series [16] is described as follows: Toxicity in mouse xenografted with mouse BAF3 cells harboring TEL fused TRKA assessed as effect on body weight at 40 to 80 mg/kg, po administered once daily for 10 days. Type of series: organism-based. Particulars: in vivo, 240 h, dose 40-80 mg/kg/day, time 10 day. Summed up:
(§3)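 nu/nu mice were given subcutaneous right-flank implants in 1:1 DMEM/matrigel: 1 million BaF3 fusion cells or 5 million KM-12-LUC cells. Oral gavage started at 150–200 mm3 (xenograft) or 200–400 mm3 (allograft). Dosing used 40 or 80 mg/kg in HKI vehicle (0.5% methylcellulose/0.4% Tween 80 in ddH2O), with 5 mice per group. Body weight was recorded daily and behaviour observed.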

The subject of a further series is KM12-Luc. The series can be described thus: Induction of apoptosis in human KM-12-LUC cells assessed as increase in cleaved PARP level after 24 hrs by Western blot analysis. Particulars: dose 0.01-10 µM. It counts as functional, cell-based. Summed up:
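KM-12-LUC cells cultured in RPMI 1640 with 10% FBS and 1% penicillin/streptomycin at 37 °C, 5% CO2. Serially diluted compound added for 24 h. Apoptosis read by western blot for PARP cleavage, with β-actin as loading control.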

Series [17] has as its target High affinity nerve growth factor receptor (Homo sapiens, UniProt P04629). Nature of the series: Inhibition of TRKA in human KM-12-LUC cells assessed as reduction in AKT phosphorylation at S473 residue after 2 hrs by Western blot analysis. It counts as cell-based, KM12-Luc. Summed up:
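KM-12-LUC (TPM3-TRKA fused colon cancer cells) grown in RPMI 1640 with 10% FBS and 1% penicillin/streptomycin at 37 °C under 5% CO2. Serially diluted compound added for 2 h. Lysates western blotted for phospho-AKT (T308/S473) and phospho-ERK1/2 (T202/Y204).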

The subject of series [18] is BaF3. Nature of the series: Antitumor activity against mouse BAF3 cells harboring TEL fused TRKA allografted in nude mouse assessed as tumor growth inhibition administered orally once daily for 10 days. It counts as functional, cell-based. Particulars: dose 40-80 mg/kg/day, time 10.0 day. Summed up: as §1
The nature of series [19]: Toxicity in mouse xenografted with human […] cells assessed as effect on abnormal behaviour at 40 to 80 mg/kg, po administered once daily for 10 days. It counts as organism-based. Particulars: in vivo, 240 h, dose 40-80 mg/kg/day, time 10 day. A digest of the protocol: as §3
The target of series [20] is High affinity nerve growth factor receptor (Homo sapiens, UniProt P04629, G667C). The series can be described thus: Inhibition of LMNA fused TRKA G667C mutant (unknown origin) transfected in mouse BaF3 cells assessed as reduction in phosphorylation at Y490 residue after 2 hrs by Western blot analysis. Type of series: cell-based. A digest of the protocol: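 Isogenic BaF3 lines, made in-house, grown in RPMI 1640 with 10% FBS and 1% penicillin/streptomycin at 37 °C under 5% CO2. Serially diluted compound added for 2 h. Cells collected and lysed, and lysates analysed by western blotting for phospho-TRK. EC50 derived from the blots.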

Series [21] is described as follows: Antiproliferative activity in mouse BAF3 cells assessed as growth inhibition after 72 hrs by CCK8 assay. Type of series: cell-based. A digest of the protocol:
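TEL- or LMNA-fusion isogenic BaF3 lines grown in RPMI 1640 with 10% FBS and 1% penicillin/streptomycin at 37 °C, 5% CO₂; suspension cells collected by spinning at 800 rpm for 4 min before use; growth inhibition scored as GI₅₀.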

High affinity nerve growth factor receptor (Homo sapiens, UniProt P04629, G667C), sequence (P04629 33-796 G667C limits assumed): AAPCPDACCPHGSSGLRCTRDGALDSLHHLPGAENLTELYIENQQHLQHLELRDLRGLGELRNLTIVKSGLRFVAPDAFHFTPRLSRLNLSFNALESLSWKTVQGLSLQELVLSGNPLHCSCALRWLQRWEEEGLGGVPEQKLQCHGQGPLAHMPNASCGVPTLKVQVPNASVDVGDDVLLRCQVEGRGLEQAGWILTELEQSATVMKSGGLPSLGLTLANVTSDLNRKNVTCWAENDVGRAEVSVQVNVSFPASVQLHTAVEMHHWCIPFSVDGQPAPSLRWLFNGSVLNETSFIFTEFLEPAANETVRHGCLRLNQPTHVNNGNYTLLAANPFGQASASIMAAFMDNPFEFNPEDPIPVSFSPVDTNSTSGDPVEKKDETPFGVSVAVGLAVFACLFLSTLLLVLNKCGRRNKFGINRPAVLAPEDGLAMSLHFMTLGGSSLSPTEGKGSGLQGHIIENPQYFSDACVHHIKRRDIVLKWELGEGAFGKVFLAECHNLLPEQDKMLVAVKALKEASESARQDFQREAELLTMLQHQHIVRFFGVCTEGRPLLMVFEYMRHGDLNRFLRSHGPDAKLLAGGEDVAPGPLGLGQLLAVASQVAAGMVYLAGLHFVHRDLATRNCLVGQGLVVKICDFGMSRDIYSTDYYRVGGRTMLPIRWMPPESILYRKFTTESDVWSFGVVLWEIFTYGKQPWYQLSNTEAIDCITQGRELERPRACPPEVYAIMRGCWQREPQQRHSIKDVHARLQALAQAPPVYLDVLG
High affinity nerve growth factor receptor (Homo sapiens, UniProt P04629), sequence (P04629 whole entry, the tested form may be a part): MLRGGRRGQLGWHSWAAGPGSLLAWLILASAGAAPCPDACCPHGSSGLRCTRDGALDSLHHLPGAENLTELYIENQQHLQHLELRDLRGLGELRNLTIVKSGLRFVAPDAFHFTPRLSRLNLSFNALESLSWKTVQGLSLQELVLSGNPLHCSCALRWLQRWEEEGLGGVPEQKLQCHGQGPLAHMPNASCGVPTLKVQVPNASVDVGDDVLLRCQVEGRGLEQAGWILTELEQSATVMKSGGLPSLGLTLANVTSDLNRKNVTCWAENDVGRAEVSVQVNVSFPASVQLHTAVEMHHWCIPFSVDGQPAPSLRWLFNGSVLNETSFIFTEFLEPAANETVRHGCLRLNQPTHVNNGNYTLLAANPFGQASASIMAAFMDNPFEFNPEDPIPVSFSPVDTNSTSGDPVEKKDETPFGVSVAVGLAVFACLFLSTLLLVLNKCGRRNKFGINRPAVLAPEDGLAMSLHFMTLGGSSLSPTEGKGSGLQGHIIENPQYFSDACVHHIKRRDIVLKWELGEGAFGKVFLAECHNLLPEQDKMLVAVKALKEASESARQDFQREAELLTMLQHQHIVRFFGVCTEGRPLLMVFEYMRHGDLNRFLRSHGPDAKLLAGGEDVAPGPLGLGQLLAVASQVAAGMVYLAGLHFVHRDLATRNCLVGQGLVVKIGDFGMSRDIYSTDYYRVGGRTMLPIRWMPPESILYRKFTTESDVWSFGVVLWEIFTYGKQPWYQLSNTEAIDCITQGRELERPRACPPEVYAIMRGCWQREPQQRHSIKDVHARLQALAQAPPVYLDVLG
VEGFR2 (vascular endothelial growth factor receptor 2), wild type, TEL fusion, sequence (P35968 whole entry, the tested form may be a part): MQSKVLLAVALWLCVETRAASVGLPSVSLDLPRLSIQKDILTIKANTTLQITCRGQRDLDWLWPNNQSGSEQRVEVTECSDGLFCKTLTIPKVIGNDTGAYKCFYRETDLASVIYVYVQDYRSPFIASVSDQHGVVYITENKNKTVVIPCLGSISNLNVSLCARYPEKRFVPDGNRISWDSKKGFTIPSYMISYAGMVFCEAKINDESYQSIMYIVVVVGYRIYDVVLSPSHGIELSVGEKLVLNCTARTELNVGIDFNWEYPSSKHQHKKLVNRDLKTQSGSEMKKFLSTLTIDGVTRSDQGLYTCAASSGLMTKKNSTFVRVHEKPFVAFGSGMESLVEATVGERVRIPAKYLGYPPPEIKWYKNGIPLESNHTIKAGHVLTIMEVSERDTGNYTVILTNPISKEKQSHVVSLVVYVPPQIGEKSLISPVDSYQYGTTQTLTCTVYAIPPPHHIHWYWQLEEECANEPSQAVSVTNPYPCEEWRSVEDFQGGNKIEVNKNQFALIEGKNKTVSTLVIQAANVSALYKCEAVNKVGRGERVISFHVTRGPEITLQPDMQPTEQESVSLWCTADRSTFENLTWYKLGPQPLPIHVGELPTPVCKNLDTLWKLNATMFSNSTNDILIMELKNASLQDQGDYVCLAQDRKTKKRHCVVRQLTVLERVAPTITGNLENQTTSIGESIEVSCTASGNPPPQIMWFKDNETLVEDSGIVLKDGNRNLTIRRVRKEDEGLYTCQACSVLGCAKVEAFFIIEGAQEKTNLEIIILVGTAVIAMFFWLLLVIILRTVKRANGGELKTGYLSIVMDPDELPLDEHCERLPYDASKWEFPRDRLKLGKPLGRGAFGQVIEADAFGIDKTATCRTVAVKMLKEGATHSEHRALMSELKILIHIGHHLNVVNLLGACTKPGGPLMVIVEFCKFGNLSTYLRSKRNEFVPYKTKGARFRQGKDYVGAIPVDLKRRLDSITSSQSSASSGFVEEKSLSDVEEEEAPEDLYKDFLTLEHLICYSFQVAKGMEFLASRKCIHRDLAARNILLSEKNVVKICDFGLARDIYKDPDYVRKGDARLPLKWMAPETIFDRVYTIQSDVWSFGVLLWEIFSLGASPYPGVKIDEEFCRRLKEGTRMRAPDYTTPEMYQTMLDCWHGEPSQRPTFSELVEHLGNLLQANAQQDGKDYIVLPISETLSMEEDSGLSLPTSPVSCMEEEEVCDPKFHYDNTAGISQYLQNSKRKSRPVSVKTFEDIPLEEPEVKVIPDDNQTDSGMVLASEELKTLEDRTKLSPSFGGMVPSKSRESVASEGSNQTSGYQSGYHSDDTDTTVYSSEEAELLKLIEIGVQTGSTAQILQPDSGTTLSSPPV
Platelet-derived growth factor receptor beta, sequence (P09619 whole entry, the tested form may be a part): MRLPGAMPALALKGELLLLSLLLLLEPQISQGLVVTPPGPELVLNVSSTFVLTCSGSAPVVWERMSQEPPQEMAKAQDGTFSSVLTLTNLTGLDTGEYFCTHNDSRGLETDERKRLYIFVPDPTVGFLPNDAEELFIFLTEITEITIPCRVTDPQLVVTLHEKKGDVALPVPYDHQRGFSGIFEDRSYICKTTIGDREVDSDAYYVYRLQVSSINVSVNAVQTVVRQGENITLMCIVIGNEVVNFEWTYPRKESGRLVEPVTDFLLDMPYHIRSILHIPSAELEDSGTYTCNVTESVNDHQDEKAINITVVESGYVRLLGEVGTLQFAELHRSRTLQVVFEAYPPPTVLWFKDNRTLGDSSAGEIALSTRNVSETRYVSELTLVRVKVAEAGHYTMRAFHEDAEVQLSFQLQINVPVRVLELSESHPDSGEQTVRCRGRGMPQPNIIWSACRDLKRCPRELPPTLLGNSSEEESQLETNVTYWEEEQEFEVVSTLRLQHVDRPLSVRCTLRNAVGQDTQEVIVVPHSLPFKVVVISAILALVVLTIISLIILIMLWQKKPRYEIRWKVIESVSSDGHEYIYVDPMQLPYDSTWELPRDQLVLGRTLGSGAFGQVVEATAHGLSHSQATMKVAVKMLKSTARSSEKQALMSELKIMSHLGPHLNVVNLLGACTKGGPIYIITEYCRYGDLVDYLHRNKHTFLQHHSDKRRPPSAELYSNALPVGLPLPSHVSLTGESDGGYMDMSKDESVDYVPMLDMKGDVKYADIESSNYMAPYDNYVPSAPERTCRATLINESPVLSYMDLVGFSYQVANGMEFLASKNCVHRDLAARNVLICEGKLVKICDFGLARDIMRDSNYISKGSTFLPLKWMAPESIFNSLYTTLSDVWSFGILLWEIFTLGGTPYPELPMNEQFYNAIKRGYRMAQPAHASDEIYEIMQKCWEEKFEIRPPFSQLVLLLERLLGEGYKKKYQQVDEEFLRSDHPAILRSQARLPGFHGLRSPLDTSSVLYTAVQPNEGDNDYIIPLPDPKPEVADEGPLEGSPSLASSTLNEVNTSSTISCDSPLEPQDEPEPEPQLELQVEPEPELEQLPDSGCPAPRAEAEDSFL

`Cc1nc(NC(=O)CN2CCN(C)CC2)sc1-c1ccc2c(/C=C/c3ccccn3)n[nH]c2c1` returned a t1/2 in [1] of 2.5 h. In addition, the inhibition in vivo at 40 mg/kg/day in the series on BaF3 [2] was 80%; in the series on BaF3 [10] it was 52.2%. For the same compound, the inhibition in vivo at 80 mg/kg/day in the series on BaF3 [3] is 67.5%; in series [5], 94.7%. For the same compound, the EC50 (in general, the concentration needed to bring the measured effect to its halfway point) in [4] is 21 nM; in series [17] it was under 30 nM; in series [20], 67 nM. The values for the GI50 (in series [6]; with BaF3 [11]) were 1.4 nM and 2 nM, respectively. For the same compound, the inhibition in vivo at 40 mg/kg with BaF3 [7] amounted to 64.9%. Further, in series [8], the CL/F was 108 mL/min/kg. The Vz in series [9] turned out to be 149.26 L/kg. In addition, in [12], the Tmax (as a rule, the time from dosing to the highest level) turned out to be 1.98 min. Besides, the Vd in series [13] was found to be 4.93 L/kg. Also, the bioavailability – broadly, the share of a dose that reaches the circulation, judged against a reference dose that is usually intravenous – in series [14] came to 20%. For the same compound, the GI50 (commonly the concentration at which growth is held to half of that of the control) at 72 h in series [15] came out at 1180 nM; in [21], 1400 nM. The Activity entry in series [16] was “Non-Toxic”; in the series with KM12-Luc, “Dose-dependent effect”; in the series with BaF3 [18], “Dose-dependent effect”; in series [19] it was “Non-Toxic”.
